Measured values published in ChEMBL document CHEMBL1148321, “New series of morpholine and 1,4-oxazepane derivatives as dopamine D4 receptor ligands: synthesis and 3D-QSAR model” (J Med Chem, 2004).
Blank lines part the entries; values can stand above or below the compound they belong to. Calls of active or inactive are those of the source. The rule behind the calls is not given here.

Columns and labels:
[1] = biological target: D(2) dopamine receptor (Homo sapiens) (UniProt P14416); test: Compound was tested for its affinity towards human Dopamine receptor D2 at 10 uM; No affinity was observed
D(4) dopamine receptor [2] = biological target: T1, D(4) dopamine receptor (Homo sapiens, UniProt P21917); test: In vitro ability of compound to inhibit binding of [3H]spiperone to human Dopamine receptor D4
T1 sequence (P21917 whole entry): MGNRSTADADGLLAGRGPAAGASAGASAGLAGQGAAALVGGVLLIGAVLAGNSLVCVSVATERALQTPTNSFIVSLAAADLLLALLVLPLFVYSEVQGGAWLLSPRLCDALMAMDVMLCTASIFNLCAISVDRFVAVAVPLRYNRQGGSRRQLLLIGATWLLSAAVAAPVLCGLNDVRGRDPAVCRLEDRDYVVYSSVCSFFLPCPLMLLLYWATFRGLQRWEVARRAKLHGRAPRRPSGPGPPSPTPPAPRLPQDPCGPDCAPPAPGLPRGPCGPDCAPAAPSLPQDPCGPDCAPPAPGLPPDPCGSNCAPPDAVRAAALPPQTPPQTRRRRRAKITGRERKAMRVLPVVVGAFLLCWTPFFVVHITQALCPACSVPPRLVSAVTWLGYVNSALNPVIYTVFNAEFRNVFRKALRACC

D(4) dopamine receptor [3] = biological target: T1, D(4) dopamine receptor; test: In vitro ability to inhibit binding of [3H]spiperone to human recombinant Dopamine receptor D4.2 expressed on CHO cells; type: cell-based
Outline: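 Frozen membranes from CHO cells transfected with human D4.2, stored at -80 C, were thawed and diluted in 50 mM Tris-HCl pH 7.4 with 120 mM NaCl, 5 mM KCl, 5 mM MgCl2 and 1 mM EDTA. They were incubated with [3H]spiperone (0.5 nM final) for 60 min at 25 C, with haloperidol defining nonspecific binding. Samples were filtered on PEI-presoaked GF/C filters, washed with cold Tris/NaCl, and counted by scintillation.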

Chain of D(2) dopamine receptor (Homo sapiens) (P14416 whole entry): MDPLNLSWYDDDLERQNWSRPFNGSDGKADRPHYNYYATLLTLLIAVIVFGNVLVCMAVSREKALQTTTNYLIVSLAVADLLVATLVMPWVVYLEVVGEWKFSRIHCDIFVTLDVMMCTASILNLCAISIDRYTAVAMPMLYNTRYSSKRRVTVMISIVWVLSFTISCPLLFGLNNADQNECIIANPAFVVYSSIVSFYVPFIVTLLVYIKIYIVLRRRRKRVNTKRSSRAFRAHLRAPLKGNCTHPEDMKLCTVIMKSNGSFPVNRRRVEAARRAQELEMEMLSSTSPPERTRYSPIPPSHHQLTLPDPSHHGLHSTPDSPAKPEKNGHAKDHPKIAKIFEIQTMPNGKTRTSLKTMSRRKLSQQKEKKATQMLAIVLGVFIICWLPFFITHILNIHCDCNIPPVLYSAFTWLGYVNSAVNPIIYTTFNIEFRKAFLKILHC

SMILES: COc1cc(Cl)ccc1OC[C@H]1CN(Cc2ccc(Cl)cc2)CCO1
Activity [1]: inactive | Ki (D(4) dopamine receptor [2]): 1600 nM

SMILES: COc1ccc([N+](=O)[O-])cc1OCC1CN(Cc2ccc(Cl)cc2)CCCO1 (stereo unspecified)
Activity [1]: inactive | Ki (D(4) dopamine receptor [2]): 400 nM

SMILES: CCOc1ccccc1OCC1CN(Cc2ccc([N+](=O)[O-])cc2)CCO1 (stereo unspecified)
Activity [1]: inactive | Ki (D(4) dopamine receptor [2]): 35 nM

SMILES: CCOc1ccccc1OCC1CN(Cc2ccc(Cl)cc2Cl)CCO1 (stereo unspecified)
Activity [1]: inactive | Ki (D(4) dopamine receptor [2]): 290 nM

SMILES: Cc1ncccc1OCC1CN(Cc2ccc(Cl)cc2)CCCO1 (stereo unspecified)
Activity [1]: inactive | Ki (D(4) dopamine receptor [2]): 83 nM

SMILES: COCCOc1ccccc1OCC1CN(Cc2ccc(Cl)cc2)CCO1 (stereo unspecified)
Activity [1]: inactive | Ki (D(4) dopamine receptor [2]): 52 nM

SMILES: Clc1ccc(CN2CCOC(COc3ccc(Cl)c4cccnc34)C2)cc1 (stereo unspecified)
Activity [1]: inactive | Ki (D(4) dopamine receptor [2]): 40 nM

SMILES: COc1ccccc1OCC1CN(Cc2ccccc2)CCO1 (stereo unspecified)
Activity [1]: inactive | Ki (D(4) dopamine receptor [3]): 850 nM

SMILES: COc1cccc(OCC2CN(Cc3ccc(Cl)cc3)CCO2)c1OC (stereo unspecified)
Activity [1]: inactive | Ki (D(4) dopamine receptor [2]): 1000 nM

SMILES: COc1cc(C(=O)NC2CC2)c(Cl)cc1OCC1CN(Cc2ccc(Cl)cc2)CCO1 (stereo unspecified)
Activity [1]: inactive | Ki (D(4) dopamine receptor [2]): 150 nM

SMILES: COc1ccc(N)cc1OCC1CN(Cc2ccc(Cl)cc2)CCO1 (stereo unspecified)
Activity [1]: inactive | Ki (D(4) dopamine receptor [2]): 100 nM

SMILES: COc1ccccc1OCC1CN(Cc2cccc(Cl)c2)CCO1 (stereo unspecified)
Activity [1]: inactive | Ki (D(4) dopamine receptor [2]): 650 nM

SMILES: CC(C)Oc1ccccc1OCC1CN(Cc2ccc(Cl)cc2)CCO1 (stereo unspecified)
Activity [1]: inactive | Ki (D(4) dopamine receptor [2]): 46 nM

SMILES: CCOc1cc(C#N)ccc1OCC1CN(Cc2ccc(Cl)cc2)CCO1 (stereo unspecified)
Activity [1]: inactive | Ki (D(4) dopamine receptor [2]): 40 nM

SMILES: COc1cc(I)ccc1OCC1CN(Cc2ccccc2)CCO1 (stereo unspecified)
Activity [1]: inactive | Ki (D(4) dopamine receptor [2]): 430 nM

SMILES: COc1ccccc1OCC1CN(Cc2ccc(C(F)(F)F)cc2)CCO1 (stereo unspecified)
Activity [1]: inactive | Ki (D(4) dopamine receptor [2]): 61 nM

SMILES: COc1ccccc1SCC1CN(Cc2ccc(Cl)cc2)CCO1 (stereo unspecified)
Activity [1]: inactive | Ki (D(4) dopamine receptor [2]): 61 nM

SMILES: COc1cc(Cl)cc(OCC2CN(Cc3ccccc3)CCO2)c1 (stereo unspecified)
Activity [1]: inactive

SMILES: COc1ccc(Cl)cc1OCC1CN(Cc2ccccc2)CCO1 (stereo unspecified)
Activity [1]: inactive | Ki (D(4) dopamine receptor [2]): 70 nM

SMILES: COc1ccc(C(F)(F)F)cc1OCC1CN(Cc2ccc(Cl)cc2)CCO1 (stereo unspecified)
Activity [1]: inactive | Ki (D(4) dopamine receptor [2]): 250 nM

SMILES: COc1ccccc1/C=C/C1CN(Cc2ccc(Cl)cc2)CCO1 (stereo unspecified)
Activity [1]: inactive | Ki (D(4) dopamine receptor [2]): 200 nM

SMILES: COc1ccccc1OCC1CN(Cc2ccc(Cl)cc2)CCO1 (stereo unspecified)
Activity [1]: inactive | Ki (D(4) dopamine receptor [2]): 32 nM

SMILES: CCOc1ccccc1OCC1CN(Cc2ccc(F)cc2)CCO1 (stereo unspecified)
Activity [1]: inactive | Ki (D(4) dopamine receptor [2]): 180 nM

Continued, values first:

Activity [1]: inactive | Ki (D(4) dopamine receptor [2]): 32 nM
SMILES: COc1ccccc1OCC1CN(Cc2ccc(Cl)c(Cl)c2)CCO1 (stereo unspecified)

Activity [1]: inactive | Ki (D(4) dopamine receptor [2]): 23 nM
SMILES: COc1ccc([N+](=O)[O-])cc1OCC1CN(Cc2ccc(Cl)cc2)CCO1 (stereo unspecified)

Activity [1]: inactive | Ki (D(4) dopamine receptor [2]): 4.4 nM
SMILES: COc1cc(Cl)ccc1OCC1CN(Cc2ccc(Cl)cc2)CCO1 (racemic)

Activity [1]: inactive | Ki (D(4) dopamine receptor [2]): 2.9 nM
SMILES: CCOc1ccc(Cl)cc1OCC1CN(Cc2ccc(Cl)cc2)CCO1 (stereo unspecified)

Activity [1]: inactive | Ki (D(4) dopamine receptor [2]): 13 nM
SMILES: CCOc1ccccc1OCC1CN(Cc2ccc(Cl)cc2)CCO1 (stereo unspecified)

Activity [1]: inactive | Ki (D(4) dopamine receptor [2]): 29 nM
SMILES: COc1ccccc1CCC1CN(Cc2ccc(Cl)cc2)CCO1 (stereo unspecified)

Activity [1]: inactive | Ki (D(4) dopamine receptor [2]): 5.5 nM
SMILES: CC(=O)c1ccc(Cl)cc1OCC1CN(Cc2ccc(Cl)cc2)CCCO1 (stereo unspecified)

Activity [1]: inactive | Ki (D(4) dopamine receptor [2]): 2 nM
SMILES: COc1cc(Cl)ccc1OCC1CN(Cc2ccc(Br)cc2)CCCO1 (stereo unspecified)

Activity [1]: inactive | Ki (D(4) dopamine receptor [2]): 13 nM
SMILES: CCOc1cc(Cl)ccc1OCC1CN(Cc2ccc(Cl)cc2)CCO1 (stereo unspecified)

Activity [1]: inactive | Ki (D(4) dopamine receptor [2]): 30 nM
SMILES: COc1ccc(F)cc1OCC1CN(Cc2ccc(Cl)cc2)CCO1 (stereo unspecified)

Activity [1]: inactive | Ki (D(4) dopamine receptor [2]): 7 nM
SMILES: CCOc1cc(Cl)ccc1OCC1CN(Cc2ccc(Cl)cc2)CCCO1 (stereo unspecified)

Activity [1]: inactive | Ki (D(4) dopamine receptor [2]): 4.5 nM
SMILES: COc1ccc(Cl)cc1NCC1CN(Cc2ccc(Cl)cc2)CCO1 (stereo unspecified)

Activity [1]: inactive | Ki (D(4) dopamine receptor [2]): 2.8 nM
SMILES: COc1cc(Cl)ccc1OC[C@@H]1CN(Cc2ccc(Cl)cc2)CCO1

Activity [1]: inactive | Ki (D(4) dopamine receptor [2]): 4.9 nM
SMILES: CCOc1ccccc1OCC1CN(Cc2ccc(Cl)cc2)CCCO1 (stereo unspecified)

Activity [1]: inactive | Ki (D(4) dopamine receptor [2]): 32 nM
SMILES: CCCc1ccccc1OCC1CN(Cc2ccc(Cl)cc2)CCO1 (stereo unspecified)

Activity [1]: inactive | Ki (D(4) dopamine receptor [2]): 9.3 nM
SMILES: CCOc1ccc(Cl)cc1OCC1CN(Cc2ccc(Cl)cc2)CCCO1 (stereo unspecified)

Activity [1]: inactive | Ki (D(4) dopamine receptor [2]): 24 nM
SMILES: CCOc1cc(I)ccc1OCC1CN(Cc2ccc(Cl)cc2)CCO1 (stereo unspecified)

Activity [1]: inactive | Ki (D(4) dopamine receptor [2]): 5.4 nM
SMILES: Oc1cc(Cl)ccc1NCC1CN(Cc2ccc(Cl)cc2)CCO1 (stereo unspecified)
